Results reported in article PMC5024769 (Drug Design, Development and Therapy, 2016).
“Also recorded” adds a separate entry of the source.

Tests used:
[1] = In vitro stability in rat plasma; type: in vitro ADME; settings: 60 minutes incubation with rat plasma
In short: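 Rat plasma was separated by centrifugation and diluted with pH 7.4 phosphate buffer to 80% final. Test compound (20 µM final) was incubated at 37°C for 60 min with agitation, then quenched with MeOH plus CH3CN. Analysis was by HPLC-UV at 254 nm, with acetonitrile–water gradient, mobile phase pH 7.0 (NH4OH) and methyl biphenyl-4-carboxylate internal standard (20 µM). Three independent experiments in duplicate.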

[2] = tested on: diabetic rats (Rattus norvegicus); assay: Blood glucose after a single dose in diabetes model induced by STZ; type: in vivo; settings: for Blood glucose after single dose / Hypoglycemic activity (in words) / Blood glucose before single dose: STZ diabetic rats; for Blood glucose after single dose / Hypoglycemic activity (in words): 20 mg·kg−1 ip, single dose; for Blood glucose before single dose: value before treatment (time control)
In short: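 Diabetes was induced in rats by single iv STZ (60 mg·kg−1 in citrate buffer, pH 4.5). After 4 weeks, male Wistar rats (180–220 g) with glycemia >300 mg/dL were used. Groups were non-diabetic, diabetic plus DMSO vehicle, and diabetic plus test compound (single 20 mg·kg−1 ip dose). Plasma glucose was read by glucometer at 0, 30, 60, 120 and 180 min. n=7/group; mean ± SEM; Student's t-test versus time control.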

[3] = tested on: diabetic rats (Rattus norvegicus); assay: Blood glucose during 7 days' treatment of STZ diabetic rats; type: in vivo; settings: 50 mg/kg once a day for 7 days
In short: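 Male Wistar rats (180–220 g) were made diabetic by single iv STZ (60 mg·kg−1, citrate buffer pH 4.5); after 4 weeks, those with glycemia >300 mg/dL were used. They received test compound 50 mg·kg−1 ip once daily for 7 days, with DMSO as vehicle. Plasma glucose was measured before treatment and on days 3 and 7.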

[4] = tested on: diabetic rats (Rattus norvegicus); assay: Mechanical allodynia; type: in vivo; settings: STZ diabetic rats
In short: (§1)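 Male Wistar rats (180–220 g) were made diabetic by single iv STZ 60 mg·kg−1 (glycemia >300 mg/dL). Thermal hyperalgesia was scored as paw withdrawal latency to radiant heat on the hind paw (plantar meter). Mechanical allodynia was scored as paw withdrawal threshold to pressure (digital analgesiometer). Readings were taken before and 4 weeks after induction, then 3 and 7 days into daily test compound 50 mg·kg−1 ip (DMSO vehicle). n=5/group; mean ± SEM; two-way ANOVA.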

[5] = tested on: diabetic rats (Rattus norvegicus); assay: Thermal hyperalgesia; type: in vivo; settings: STZ diabetic rats
In short: as §1

[6] = In vitro chemical stability in buffer at pH 2.0 and pH 7.4; type: physicochemical; settings: pH 2.0, 20 µM, 37°C
In short: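 DMSO stocks (5–10 mM) were diluted into pH 2 buffer (0.2 M KCl/0.2 M HCl) or pH 7.4 dibasic phosphate buffer, giving 20 µM test compound. Samples were held in a 37°C water bath with vigorous stirring for 0, 30, 60 and 120 min. Acid samples were then neutralised with pH 8.4 phosphate buffer. % remaining = peak area at each time / area at 0 min × 100. At least two experiments in triplicate.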

[7] = tested on: diabetic neuropathic pain model induced by STZ in rats; settings: cited from earlier work
PPARγ [8] = biological target: T1, PPARγ (Homo sapiens, UniProt P37231); settings: cited from earlier work
T1 sequence (P37231 1-505): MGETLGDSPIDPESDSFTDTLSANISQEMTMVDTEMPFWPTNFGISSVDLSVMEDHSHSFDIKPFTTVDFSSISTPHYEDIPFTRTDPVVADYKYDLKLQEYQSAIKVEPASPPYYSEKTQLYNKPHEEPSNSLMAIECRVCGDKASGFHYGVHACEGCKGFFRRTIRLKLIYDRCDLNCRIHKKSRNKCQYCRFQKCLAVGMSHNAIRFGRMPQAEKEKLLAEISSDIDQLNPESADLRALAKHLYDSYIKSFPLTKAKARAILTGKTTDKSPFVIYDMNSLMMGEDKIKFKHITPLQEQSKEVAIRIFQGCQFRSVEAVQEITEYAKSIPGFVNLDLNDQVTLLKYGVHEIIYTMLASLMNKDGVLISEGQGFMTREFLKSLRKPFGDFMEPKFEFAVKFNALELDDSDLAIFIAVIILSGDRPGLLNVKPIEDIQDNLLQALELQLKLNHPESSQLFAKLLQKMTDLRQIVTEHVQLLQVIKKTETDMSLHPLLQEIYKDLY

PPARγ [9] = biological target: T1, PPARγ; assay: PPARγ binding assay performed by CEREP; settings: single concentration 30 µM, rosiglitazone as positive control

COc1ccc(S(=O)(=O)N/N=C/c2cccc(C(=O)O)c2)cc1OC [Compound 4, (E)-3-((2-(3,4-dimethoxyphenylsulfonyl) hydrazono)methyl)benzoic acid]
Plasma stability (in words) [1]: very stable

COC(=O)c1cccc(/C=N/N(C)S(=O)(=O)c2ccc(OC)c(OC)c2)c1 [Compound 5, (E)-methyl 3-((2-(3,4-dimethoxyphenylsulfonyl)-2-methylhydrazono)methyl)benzoate]
Plasma stability (in words) [1]: very stable
Solubility in DMSO ([2]; dosing vehicle DMSO): partially insoluble in DMSO

COC(=O)c1ccc(/C=N/N(C)S(=O)(=O)c2ccc(OC)c(OC)c2)cc1 [Compound 6, (E)-methyl 4-((2-(3,4-dimethoxyphenylsulfonyl)-2-methylhydrazono)methyl)benzoate]
Plasma stability (in words) [1]: unstable
Blood glucose after single dose [2]: 255.3 ± 42.2 mg/dL
Hypoglycemic activity (in words) [2]: showed hypoglycemic activity
Blood glucose before single dose [2]: 397.1 ± 38.2 mg/dL

COC(=O)c1ccc(/C=N/NS(=O)(=O)c2ccc(OC)c(OC)c2)cc1 [Compound 7, (E)-methyl 4-((2-(3,4-dimethoxyphenylsulfonyl)hydrazono)methyl)benzoate]
Hypoglycemic activity (in words) [3]: promoted hypoglycemic activity only after 7 days of treatment
Plasma stability (in words) [1]: unstable
Paw withdrawal threshold (PWT), after treatment ([4]; 50 mg·kg−1 ip, long-term administration): 36.7 ± 0.9 g
Paw withdrawal threshold (PWT), before treatment ([4]; four weeks after induction): 24.0 ± 1.4 g
Blood glucose after single dose [2]: 182.2 ± 22.7 mg/dL
Hypoglycemic activity (in words) [2]: showed hypoglycemic activity
Blood glucose before single dose [2]: 384.0 ± 41.9 mg/dL
Paw withdrawal latency (PWL), after 3 days of treatment ([5]; 50 mg·kg−1 ip): 12.2 ± 0.9 s
Paw withdrawal latency (PWL), after 7 days of treatment ([5]; 50 mg·kg−1 ip): 13.3 ± 0.2 s
Paw withdrawal latency (PWL), before treatment ([5]; four weeks after induction): 8.5 ± 0.2 s
Effect on diabetic neuropathic pain (in words) ([5]; long-term administration, 50 mg·kg−1 ip): reduced diabetic neuropathic pain

COc1ccc(S(=O)(=O)N/N=C/c2ccc(C#N)cc2)cc1OC [Compound 8, (E)-N′-(4-cyanobenzylidene)-3,4-dimethoxybenzenesulfonohydrazide]
Chemical stability [6]: unstable
Plasma stability (in words) [1]: unstable

COc1ccc(S(=O)(=O)N(C)/N=C/c2ccc(C#N)cc2)cc1OC [Compound 9, (E)-N′-(4-cyanobenzylidene)-3,4-dimethoxy-N-methylbenzene-sulfonohydrazide]
Glucose levels after 7 days ([7]; 50 mg/kg for 7 days, vehicle 410.0±58.0 mg/dL): 242.4 ± 55.3 mg/dL
Antinociceptive activity ([7]; diabetic neuropathic pain model induced by STZ in rats): antinociceptive agent
PPARγ activity as described earlier (PPARγ [8]): partial agonist of PPARγ
Plasma stability (in words) [1]: very stable; also recorded: high chemical and plasma stability
Hypoglycemic activity (in words) [2]: did not reduce hyperglycemia

COc1ccc(S(=O)(=O)N/N=C/c2ccc(C(=O)O)cc2)cc1OC [Compound 10, (E)-4-((2-(3,4-dimethoxyphenylsulfonyl) hydrazono)methyl)benzoic acid]
Inhibition of control specific binding to PPARγ (PPARγ [9]): unable to bind to PPARγ
